Test results published in ChEMBL document CHEMBL4689842, “EUbOPEN Chemogenomics Library wave 1” (2021).

Tested on: Fibroblast
Experiment: Multiplex assay against human fibroblast
Assay type: toxicity, cell-based
Method in brief: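 Tubulin, mitochondrial-mass and membrane-permeability phenotypes are per cents of healthy-nucleus cells. Cells were gated by CellPathfinder machine learning into Hoechst high-intensity objects or normal cells, normal cells into healthy, pyknosed or fragmented nuclei, and pyknosed cells into mitotic or apoptotic. Before that, live cells stained at seeding with Hoechst33342, BioTracker Green Microtubule Cytoskeleton Dye, MitoTracker Red and Annexin V Alexa Fluor 680 were imaged on a CQ1 microscope at 37°C and 5% CO2 after compound addition.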

[1] = 12 h, 1 µM, compound concentration 1 uM, replicate 1
[2] = 12 h, 1 µM, compound concentration 1 uM, replicate 2
[3] = 12 h, 10 µM, compound concentration 10 uM, replicate 1
[4] = 12 h, 10 µM, compound concentration 10 uM, replicate 2
[5] = 24 h, 1 µM, compound concentration 1 uM, replicate 1
[6] = 24 h, 1 µM, compound concentration 1 uM, replicate 2
[7] = 24 h, 10 µM, compound concentration 10 uM, replicate 1
[8] = 24 h, 10 µM, compound concentration 10 uM, replicate 2
[9] = 48 h, 1 µM, compound concentration 1 uM, replicate 1
[10] = 48 h, 1 µM, compound concentration 1 uM, replicate 2
[11] = 48 h, 10 µM, compound concentration 10 uM, replicate 1
[12] = 48 h, 10 µM, compound concentration 10 uM, replicate 2

C=CC(=O)Nc1cc(-n2c(=O)ccc3cnc4ccc(-c5ccc(NS(C)(=O)=O)cc5)cc4c32)ccc1C
Population Apoptotic (%) [1]: 52% | Population Fragmented Nuclei (%) [1]: 37% | Population Healthy Nuclei (%) [1]: 32% | Population Hoechst High Intensity Objects (%) [1]: 7% | Population Membrane Permeable-Phenotype (%) [1]: 15% | Population Mitochondria Different-Phenotype (%) [1]: 3% | Population Mitotic Cells (%) [1]: 47% | Population Normal (%) [1]: 92% | Population Pyknosed Nuclei (%) [1]: 29% | Population Tubulin-Different-Phenotype (%) [1]: 30% | Total Cell Count [1]: 85 | Population Apoptotic (%) [2]: 33% | Population Fragmented Nuclei (%) [2]: 10% | Population Healthy Nuclei (%) [2]: 77% | Population Membrane Permeable-Phenotype (%) [2]: 0% | Population Mitochondria Different-Phenotype (%) [2]: 10% | Population Mitotic Cells (%) [2]: 66% | Population Pyknosed Nuclei (%) [2]: 12% | Population Tubulin-Different-Phenotype (%) [2]: 10% | Total Cell Count [2]: 53 | Population Apoptotic (%) [3]: 51% | Population Fragmented Nuclei (%) [3]: 30% | Population Healthy Nuclei (%) [3]: 39% | Population Hoechst High Intensity Objects (%) [3]: 8% | Population Membrane Permeable-Phenotype (%) [3]: 32% | Population Mitochondria Different-Phenotype (%) [3]: 13% | Population Mitotic Cells (%) [3]: 48% | Population Normal (%) [3]: 91% | Population Pyknosed Nuclei (%) [3]: 30% | Population Tubulin-Different-Phenotype (%) [3]: 55% | Total Cell Count [3]: 120 | Population Apoptotic (%) [4]: 76% | Population Fragmented Nuclei (%) [4]: 8% | Population Healthy Nuclei (%) [4]: 54% | Population Hoechst High Intensity Objects (%) [4]: 9% | Population Membrane Permeable-Phenotype (%) [4]: 12% | Population Mitochondria Different-Phenotype (%) [4]: 56% | Population Mitotic Cells (%) [4]: 23% | Population Normal (%) [4]: 90% | Population Pyknosed Nuclei (%) [4]: 36% | Population Tubulin-Different-Phenotype (%) [4]: 52% | Total Cell Count [4]: 51 | Population Apoptotic (%) [5]: 54% | Population Fragmented Nuclei (%) [5]: 23% | Population Healthy Nuclei (%) [5]: 44% | Population Hoechst High Intensity Objects (%) [5]: 11% | Population Membrane Permeable-Phenotype (%) [5]: 22% | Population Mitochondria Different-Phenotype (%) [5]: 16% | Population Mitotic Cells (%) [5]: 45% | Population Normal (%) [5]: 88% | Population Pyknosed Nuclei (%) [5]: 31% | Population Tubulin-Different-Phenotype (%) [5]: 38% | Total Cell Count [5]: 78 | Population Apoptotic (%) [6]: 55% | Population Fragmented Nuclei (%) [6]: 11% | Population Healthy Nuclei (%) [6]: 76% | Population Hoechst High Intensity Objects (%) [6]: 2% | Population Membrane Permeable-Phenotype (%) [6]: 3% | Population Mitochondria Different-Phenotype (%) [6]: 15% | Population Mitotic Cells (%) [6]: 44% | Population Normal (%) [6]: 97% | Population Pyknosed Nuclei (%) [6]: 11% | Population Tubulin-Different-Phenotype (%) [6]: 22% | Total Cell Count [6]: 79 | Population Apoptotic (%) [7]: 50% | Population Fragmented Nuclei (%) [7]: 36% | Population Healthy Nuclei (%) [7]: 39% | Population Hoechst High Intensity Objects (%) [7]: 9% | Population Membrane Permeable-Phenotype (%) [7]: 35% | Population Mitochondria Different-Phenotype (%) [7]: 5% | Population Mitotic Cells (%) [7]: 50% | Population Normal (%) [7]: 90% | Population Pyknosed Nuclei (%) [7]: 23% | Population Tubulin-Different-Phenotype (%) [7]: 50% | Total Cell Count [7]: 141 | Population Apoptotic (%) [8]: 84% | Population Fragmented Nuclei (%) [8]: 21% | Population Healthy Nuclei (%) [8]: 32% | Population Hoechst High Intensity Objects (%) [8]: 5% | Population Membrane Permeable-Phenotype (%) [8]: 22% | Population Mitochondria Different-Phenotype (%) [8]: 50% | Population Mitotic Cells (%) [8]: 15% | Population Normal (%) [8]: 94% | Population Pyknosed Nuclei (%) [8]: 46% | Population Tubulin-Different-Phenotype (%) [8]: 33% | Total Cell Count [8]: 59 | Population Apoptotic (%) [9]: 61% | Population Fragmented Nuclei (%) [9]: 32% | Population Healthy Nuclei (%) [9]: 43% | Population Hoechst High Intensity Objects (%) [9]: 6% | Population Membrane Permeable-Phenotype (%) [9]: 25% | Population Mitochondria Different-Phenotype (%) [9]: 3% | Population Mitotic Cells (%) [9]: 38% | Population Normal (%) [9]: 93% | Population Pyknosed Nuclei (%) [9]: 24% | Population Tubulin-Different-Phenotype (%) [9]: 34% | Total Cell Count [9]: 79 | Population Apoptotic (%) [10]: 0% | Population Fragmented Nuclei (%) [10]: 28% | Population Healthy Nuclei (%) [10]: 65% | Population Hoechst High Intensity Objects (%) [10]: 12% | Population Membrane Permeable-Phenotype (%) [10]: 19% | Population Mitochondria Different-Phenotype (%) [10]: 7% | Population Mitotic Cells (%) [10]: 100% | Population Normal (%) [10]: 87% | Population Pyknosed Nuclei (%) [10]: 6% | Population Tubulin-Different-Phenotype (%) [10]: 21% | Total Cell Count [10]: 72 | Population Apoptotic (%) [11]: 78% | Population Fragmented Nuclei (%) [11]: 39% | Population Healthy Nuclei (%) [11]: 43% | Population Hoechst High Intensity Objects (%) [11]: 18% | Population Membrane Permeable-Phenotype (%) [11]: 29% | Population Mitochondria Different-Phenotype (%) [11]: 4% | Population Mitotic Cells (%) [11]: 21% | Population Normal (%) [11]: 81% | Population Pyknosed Nuclei (%) [11]: 17% | Population Tubulin-Different-Phenotype (%) [11]: 56% | Total Cell Count [11]: 135 | Population Apoptotic (%) [12]: 100% | Population Fragmented Nuclei (%) [12]: 56% | Population Healthy Nuclei (%) [12]: 42% | Population Hoechst High Intensity Objects (%) [12]: 15% | Population Membrane Permeable-Phenotype (%) [12]: 33% | Population Mitochondria Different-Phenotype (%) [12]: 1% | Population Mitotic Cells (%) [12]: 0% | Population Normal (%) [12]: 85% | Population Pyknosed Nuclei (%) [12]: 0% | Population Tubulin-Different-Phenotype (%) [12]: 50% | Total Cell Count [12]: 140
